According to ChEMBL document CHEMBL4689842, “EUbOPEN Chemogenomics Library wave 1” (2021):

Legend:
Assay type in all cases: toxicity, cell-based
Fibroblast [1] = experiment: Multiplex assay against human fibroblast
Outline: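 Four dyes were applied at seeding to live cells: Hoechst33342, BioTracker Green Microtubule Cytoskeleton Dye, MitoTracker Red and Annexin V Alexa Fluor 680. Imaging after compound addition used a CQ1 microscope at 37°C and 5% CO2. CellPathfinder machine-learning gating then sorted cells into Hoechst high-intensity objects or normal cells, normal cells into healthy, pyknosed or fragmented nuclei, and pyknosed cells into mitotic or apoptotic, with tubulin, mitochondrial-mass and membrane-permeability phenotypes given as per cents of healthy-nucleus cells.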

HEK-293T = experiment: Incucyte cell viability with HEK293T; settings: human, 10 µM, compound concentration 10 uM; also: filed as whole numbers so only -1 and 0 and 1 occur
Fibroblast [2] = experiment: Incucyte cell viability with human fibroblast; settings: 10 µM, compound concentration 10 uM; also: filed as whole numbers so only -1 and 0 and 1 occur
U2OS = experiment: Incucyte cell viability with U2OS; settings: human, 10 µM, compound concentration 10 uM; also: filed as whole numbers so only -1 and 0 and 1 occur
[3] = 12 h, 1 µM, compound concentration 1 uM, replicate 1
[4] = 12 h, 1 µM, compound concentration 1 uM, replicate 2
[5] = 12 h, 10 µM, compound concentration 10 uM, replicate 1
[6] = 12 h, 10 µM, compound concentration 10 uM, replicate 2
[7] = 24 h, 1 µM, compound concentration 1 uM, replicate 1
[8] = 24 h, 1 µM, compound concentration 1 uM, replicate 2
[9] = 24 h, 10 µM, compound concentration 10 uM, replicate 1
[10] = 24 h, 10 µM, compound concentration 10 uM, replicate 2
[11] = 48 h, 1 µM, compound concentration 1 uM, replicate 1
[12] = 48 h, 1 µM, compound concentration 1 uM, replicate 2
[13] = 48 h, 10 µM, compound concentration 10 uM, replicate 1
[14] = 48 h, 10 µM, compound concentration 10 uM, replicate 2
[15] = 6 h, replicate number 1, timepoint 6 hours
[16] = 12 h, replicate number 1, timepoint 12 hours
[17] = 18 h, replicate number 1, timepoint 18 hours
[18] = 24 h, replicate number 1, timepoint 24 hours

CC(C)[C@H](CO)Nc1nc(Nc2cccc(Cl)c2)c2ncn(C(C)C)c2n1 [PURVALANOLA]
Population Apoptotic (%) (Fibroblast [1]; [3]): 65% | Population Fragmented Nuclei (%) (Fibroblast [1]; [3]): 30% | Population Healthy Nuclei (%) (Fibroblast [1]; [3]): 39% | Population Hoechst High Intensity Objects (%) (Fibroblast [1]; [3]): 17% | Population Membrane Permeable-Phenotype (%) (Fibroblast [1]; [3]): 20% | Population Mitochondria Different-Phenotype (%) (Fibroblast [1]; [3]): 7% | Population Mitotic Cells (%) (Fibroblast [1]; [3]): 35% | Population Normal (%) (Fibroblast [1]; [3]): 82% | Population Pyknosed Nuclei (%) (Fibroblast [1]; [3]): 30% | Population Tubulin-Different-Phenotype (%) (Fibroblast [1]; [3]): 48% | Total Cell Count (Fibroblast [1]; [3]): 241 | Population Apoptotic (%) (Fibroblast [1]; [4]): 50% | Population Fragmented Nuclei (%) (Fibroblast [1]; [4]): 8% | Population Healthy Nuclei (%) (Fibroblast [1]; [4]): 88% | Population Hoechst High Intensity Objects (%) (Fibroblast [1]; [4]): 10% | Population Membrane Permeable-Phenotype (%) (Fibroblast [1]; [4]): 7% | Population Mitochondria Different-Phenotype (%) (Fibroblast [1]; [4]): 21% | Population Mitotic Cells (%) (Fibroblast [1]; [4]): 50% | Population Normal (%) (Fibroblast [1]; [4]): 89% | Population Pyknosed Nuclei (%) (Fibroblast [1]; [4]): 3% | Population Tubulin-Different-Phenotype (%) (Fibroblast [1]; [4]): 15% | Total Cell Count (Fibroblast [1]; [4]): 111 | Population Apoptotic (%) (Fibroblast [1]; [5]): 65% | Population Fragmented Nuclei (%) (Fibroblast [1]; [5]): 24% | Population Healthy Nuclei (%) (Fibroblast [1]; [5]): 38% | Population Hoechst High Intensity Objects (%) (Fibroblast [1]; [5]): 17% | Population Membrane Permeable-Phenotype (%) (Fibroblast [1]; [5]): 10% | Population Mitochondria Different-Phenotype (%) (Fibroblast [1]; [5]): 54% | Population Mitotic Cells (%) (Fibroblast [1]; [5]): 34% | Population Normal (%) (Fibroblast [1]; [5]): 82% | Population Pyknosed Nuclei (%) (Fibroblast [1]; [5]): 36% | Population Tubulin-Different-Phenotype (%) (Fibroblast [1]; [5]): 95% | Total Cell Count (Fibroblast [1]; [5]): 143 | Population Apoptotic (%) (Fibroblast [1]; [6]): 83% | Population Fragmented Nuclei (%) (Fibroblast [1]; [6]): 13% | Population Healthy Nuclei (%) (Fibroblast [1]; [6]): 79% | Population Hoechst High Intensity Objects (%) (Fibroblast [1]; [6]): 7% | Population Membrane Permeable-Phenotype (%) (Fibroblast [1]; [6]): 23% | Population Mitochondria Different-Phenotype (%) (Fibroblast [1]; [6]): 95% | Population Mitotic Cells (%) (Fibroblast [1]; [6]): 16% | Population Normal (%) (Fibroblast [1]; [6]): 92% | Population Pyknosed Nuclei (%) (Fibroblast [1]; [6]): 6% | Population Tubulin-Different-Phenotype (%) (Fibroblast [1]; [6]): 98% | Total Cell Count (Fibroblast [1]; [6]): 66 | Population Apoptotic (%) (Fibroblast [1]; [7]): 48% | Population Fragmented Nuclei (%) (Fibroblast [1]; [7]): 32% | Population Healthy Nuclei (%) (Fibroblast [1]; [7]): 49% | Population Hoechst High Intensity Objects (%) (Fibroblast [1]; [7]): 18% | Population Membrane Permeable-Phenotype (%) (Fibroblast [1]; [7]): 24% | Population Mitochondria Different-Phenotype (%) (Fibroblast [1]; [7]): 7% | Population Mitotic Cells (%) (Fibroblast [1]; [7]): 51% | Population Normal (%) (Fibroblast [1]; [7]): 81% | Population Pyknosed Nuclei (%) (Fibroblast [1]; [7]): 18% | Population Tubulin-Different-Phenotype (%) (Fibroblast [1]; [7]): 60% | Total Cell Count (Fibroblast [1]; [7]): 248 | Population Apoptotic (%) (Fibroblast [1]; [8]): 60% | Population Fragmented Nuclei (%) (Fibroblast [1]; [8]): 8% | Population Healthy Nuclei (%) (Fibroblast [1]; [8]): 83% | Population Hoechst High Intensity Objects (%) (Fibroblast [1]; [8]): 6% | Population Membrane Permeable-Phenotype (%) (Fibroblast [1]; [8]): 5% | Population Mitochondria Different-Phenotype (%) (Fibroblast [1]; [8]): 23% | Population Mitotic Cells (%) (Fibroblast [1]; [8]): 40% | Population Normal (%) (Fibroblast [1]; [8]): 93% | Population Pyknosed Nuclei (%) (Fibroblast [1]; [8]): 8% | Population Tubulin-Different-Phenotype (%) (Fibroblast [1]; [8]): 9% | Total Cell Count (Fibroblast [1]; [8]): 157 | Population Apoptotic (%) (Fibroblast [1]; [9]): 72% | Population Fragmented Nuclei (%) (Fibroblast [1]; [9]): 26% | Population Healthy Nuclei (%) (Fibroblast [1]; [9]): 47% | Population Hoechst High Intensity Objects (%) (Fibroblast [1]; [9]): 20% | Population Membrane Permeable-Phenotype (%) (Fibroblast [1]; [9]): 16% | Population Mitochondria Different-Phenotype (%) (Fibroblast [1]; [9]): 63% | Population Mitotic Cells (%) (Fibroblast [1]; [9]): 27% | Population Normal (%) (Fibroblast [1]; [9]): 79% | Population Pyknosed Nuclei (%) (Fibroblast [1]; [9]): 25% | Population Tubulin-Different-Phenotype (%) (Fibroblast [1]; [9]): 94% | Total Cell Count (Fibroblast [1]; [9]): 145 | Population Apoptotic (%) (Fibroblast [1]; [10]): 80% | Population Fragmented Nuclei (%) (Fibroblast [1]; [10]): 16% | Population Healthy Nuclei (%) (Fibroblast [1]; [10]): 65% | Population Hoechst High Intensity Objects (%) (Fibroblast [1]; [10]): 8% | Population Membrane Permeable-Phenotype (%) (Fibroblast [1]; [10]): 50% | Population Mitochondria Different-Phenotype (%) (Fibroblast [1]; [10]): 100% | Population Mitotic Cells (%) (Fibroblast [1]; [10]): 20% | Population Normal (%) (Fibroblast [1]; [10]): 91% | Population Pyknosed Nuclei (%) (Fibroblast [1]; [10]): 17% | Population Tubulin-Different-Phenotype (%) (Fibroblast [1]; [10]): 100% | Total Cell Count (Fibroblast [1]; [10]): 66 | Population Apoptotic (%) (Fibroblast [1]; [11]): 60% | Population Fragmented Nuclei (%) (Fibroblast [1]; [11]): 39% | Population Healthy Nuclei (%) (Fibroblast [1]; [11]): 51% | Population Hoechst High Intensity Objects (%) (Fibroblast [1]; [11]): 19% | Population Membrane Permeable-Phenotype (%) (Fibroblast [1]; [11]): 23% | Population Mitochondria Different-Phenotype (%) (Fibroblast [1]; [11]): 4% | Population Mitotic Cells (%) (Fibroblast [1]; [11]): 40% | Population Normal (%) (Fibroblast [1]; [11]): 80% | Population Pyknosed Nuclei (%) (Fibroblast [1]; [11]): 9% | Population Tubulin-Different-Phenotype (%) (Fibroblast [1]; [11]): 49% | Total Cell Count (Fibroblast [1]; [11]): 203 | Population Apoptotic (%) (Fibroblast [1]; [12]): 50% | Population Fragmented Nuclei (%) (Fibroblast [1]; [12]): 23% | Population Healthy Nuclei (%) (Fibroblast [1]; [12]): 73% | Population Hoechst High Intensity Objects (%) (Fibroblast [1]; [12]): 8% | Population Membrane Permeable-Phenotype (%) (Fibroblast [1]; [12]): 16% | Population Mitochondria Different-Phenotype (%) (Fibroblast [1]; [12]): 0% | Population Mitotic Cells (%) (Fibroblast [1]; [12]): 50% | Population Normal (%) (Fibroblast [1]; [12]): 91% | Population Pyknosed Nuclei (%) (Fibroblast [1]; [12]): 2% | Population Tubulin-Different-Phenotype (%) (Fibroblast [1]; [12]): 34% | Total Cell Count (Fibroblast [1]; [12]): 74 | Population Apoptotic (%) (Fibroblast [1]; [13]): 85% | Population Fragmented Nuclei (%) (Fibroblast [1]; [13]): 32% | Population Healthy Nuclei (%) (Fibroblast [1]; [13]): 49% | Population Hoechst High Intensity Objects (%) (Fibroblast [1]; [13]): 17% | Population Membrane Permeable-Phenotype (%) (Fibroblast [1]; [13]): 11% | Population Mitochondria Different-Phenotype (%) (Fibroblast [1]; [13]): 79% | Population Mitotic Cells (%) (Fibroblast [1]; [13]): 15% | Population Normal (%) (Fibroblast [1]; [13]): 82% | Population Pyknosed Nuclei (%) (Fibroblast [1]; [13]): 18% | Population Tubulin-Different-Phenotype (%) (Fibroblast [1]; [13]): 92% | Total Cell Count (Fibroblast [1]; [13]): 131 | Population Apoptotic (%) (Fibroblast [1]; [14]): 50% | Population Fragmented Nuclei (%) (Fibroblast [1]; [14]): 37% | Population Healthy Nuclei (%) (Fibroblast [1]; [14]): 60% | Population Hoechst High Intensity Objects (%) (Fibroblast [1]; [14]): 18% | Population Membrane Permeable-Phenotype (%) (Fibroblast [1]; [14]): 7% | Population Mitochondria Different-Phenotype (%) (Fibroblast [1]; [14]): 59% | Population Mitotic Cells (%) (Fibroblast [1]; [14]): 50% | Population Normal (%) (Fibroblast [1]; [14]): 81% | Population Pyknosed Nuclei (%) (Fibroblast [1]; [14]): 2% | Population Tubulin-Different-Phenotype (%) (Fibroblast [1]; [14]): 96% | Total Cell Count (Fibroblast [1]; [14]): 117 | Growth Rate (HEK-293T; [15]): 0 | Growth Rate (HEK-293T; [16]): 0 | Growth Rate (HEK-293T; [17]): 0 | Growth Rate (HEK-293T; [18]): 0 | Growth Rate (Fibroblast [2]; 0 h, replicate number 1, timepoint 0 hours): 0 | Growth Rate (Fibroblast [2]; [15]): 0 | Growth Rate (Fibroblast [2]; [16]): 0 | Growth Rate (Fibroblast [2]; [17]): 0 | Growth Rate (Fibroblast [2]; [18]): 0 | Growth Rate (U2OS; [15]): 0 | Growth Rate (U2OS; [16]): 0 | Growth Rate (U2OS; [17]): 0 | Growth Rate (U2OS; [18]): 0
